Legend:
[1] = Toxicity in liver microsomes isolated from CYP activator dexamethasone-treated Sprague-Dawley rat assessed as induction of mitochondrial permeability transition by measuring mitochondrial swelling at 50 uM measured after 30 mins in absence of NADPH; parameters: species or system Microsome; conditions: 0.5 h
Method in brief: (§1)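 Compound (50 µM) incubated with dexamethasone-treated rat liver microsomes at 37 °C, with or without NADPH, for 30 min. Isolated mitochondrial fraction then added. Swelling followed as absorbance change at 540 nm over time, and area over the curve integrated as the MPT index. Mean ± SD, n = 3.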

[2] = Toxicity in liver microsomes isolated from CYP activator dexamethasone-treated Sprague-Dawley rat assessed as induction of mitochondrial permeability transition by measuring mitochondrial swelling at 50 uM measured after 30 mins in presence of NADPH; parameters: species or system Microsome; conditions: 0.5 h; method in brief: as §1
Hepatocyte [3] = experiment: Cytotoxicity in hepatocytes isolated from CYP activator dexamethasone-treated C57BL/6J mouse at 5 uM after 18 hrs by LDH assay relative to control; assay type: ADME, cell-based
Method in brief: (§2)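 Hepatocytes from mice pretreated with dexamethasone to induce CYP enzymes; compounds at 1 or 5 µM. Cytotoxicity read as LDH release after drug exposure (text gives 16 hr, legend 18 hr). Values are averages of duplicate experiments.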

[4] = molecular target: T1, Solute carrier family 22 member 12 (Homo sapiens, UniProt Q96S37); experiment: Inhibition of human URAT1 expressed in HEK293 cells assessed as inhibition of [14C]-urate uptake at 10 uM after 2 mins by beta-scintillation counting analysis; assay type: cell-based; conditions: hek293, 2 min
T1 sequence (Q96S37 whole entry): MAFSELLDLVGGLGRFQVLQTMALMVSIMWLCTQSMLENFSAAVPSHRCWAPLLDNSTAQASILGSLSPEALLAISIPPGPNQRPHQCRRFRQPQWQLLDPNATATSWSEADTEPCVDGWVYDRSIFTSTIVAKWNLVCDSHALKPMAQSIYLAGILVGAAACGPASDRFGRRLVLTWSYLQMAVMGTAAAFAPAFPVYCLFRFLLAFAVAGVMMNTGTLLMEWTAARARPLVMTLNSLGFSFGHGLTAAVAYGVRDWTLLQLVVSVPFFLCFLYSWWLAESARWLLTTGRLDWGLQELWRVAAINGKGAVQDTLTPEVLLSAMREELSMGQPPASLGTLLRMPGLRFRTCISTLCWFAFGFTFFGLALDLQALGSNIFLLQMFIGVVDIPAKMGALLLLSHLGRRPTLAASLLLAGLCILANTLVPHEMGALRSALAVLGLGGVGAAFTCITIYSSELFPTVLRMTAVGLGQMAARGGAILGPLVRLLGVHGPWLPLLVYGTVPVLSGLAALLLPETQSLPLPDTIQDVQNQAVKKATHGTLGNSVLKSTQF
Method in brief: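 HEK cells overexpressing hURAT1; uric acid uptake measured in presence of compound at 10 µM. Uptake expressed as percent of vehicle control (0.5% DMSO, no inhibitor). Mean ± SD, n = 4.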

Hepatocyte [5] = experiment: Cytotoxicity in hepatocytes isolated from CYP activator dexamethasone-treated C57BL/6J mouse at 1 uM after 18 hrs by LDH assay relative to control; assay type: ADME, cell-based; method in brief: as §2
URAT1 (SLC22A12) = molecular target: T2, URAT1 (SLC22A12) (Homo sapiens, UniProt Q96S37); experiment: Inhibition of human URAT1 expressed in HEK293 cells assessed as [14C]-urate uptake at 10 uM after 2 mins by beta-scintillation counting analysis relative to control; assay type: cell-based; parameters: scale not given: the % may be the effect or the level left; conditions: HEK293 cells expressing human URAT1, probe [14C]-urate, read-out: Activity
T2 sequence (Q96S37 whole entry): T1 sequence (Q96S37 whole entry)

Hepatocyte [6] = experiment: Cytotoxicity in hepatocytes isolated from CYP activator dexamethasone-treated C57BL/6J mouse after 18 hrs by LDH assay relative to control; assay type: ADME, cell-based; method in brief: as §2

Row | SMILES | Activity [1] | Activity [2] | Activity (Hepatocyte [3]) [%] | inhibition (INH) [4] | Activity (Hepatocyte [5]) [%] | activity at 2 min, 10 µM (URAT1 (SLC22A12)) [%] | Activity (Hepatocyte [6])
1 | CCc1oc2ccccc2c1C(=O)c1cc(O)ccc1Br | Non-Toxic | Non-Toxic | < 16 | Active | – | – | –
2 | CCc1oc2ccccc2c1C(=O)c1ccc(Br)c(O)c1Br | Non-Toxic | Non-Toxic | < 16 | Active | – | – | –
3 | CCc1oc2ccccc2c1C(=O)c1ccc(Br)c(O)c1 | Non-Toxic | Non-Toxic | < 16 | Active | – | – | –
4 | CCc1oc2ccccc2c1C(=O)c1cccc(O)c1Br | Non-Toxic | Non-Toxic | < 16 | Active | – | – | –
5 | CCc1oc2ccccc2c1C(=O)c1cc(O)cc(Br)c1 | Non-Toxic | Non-Toxic | < 16 | Active | – | – | –
6 | CCc1oc2ccccc2c1C(=O)c1cc(Br)c(O)c(Br)c1 [BENZBROMARONE] | Non-Toxic | Toxic | 52 | – | 27 | < 10 | Dose-dependent effect
7 | CCc1oc2ccccc2c1C(=O)c1cc(O)c(Br)cc1Br | Non-Toxic | Non-Toxic | < 16 | Active | – | – | –

From ChEMBL document CHEMBL4325877, “Synthesis of novel benzbromarone derivatives designed to avoid metabolic activation” (Bioorg Med Chem Lett, 2018)
